Assay results as given in ChEMBL document CHEMBL3785029, “Synthesis and Characterization of Fatty Acid Conjugates of Niacin and Salicylic Acid” (J Med Chem, 2016).
Blank lines part the entries; values can stand above or below the compound they belong to. Activity calls are given as the source filed them. The rule behind the calls is not given here.

Tests used:
[1] = tested on: Muscle tissue; test: Drug metabolism in Sprague-Dawley rat muscle assessed as salicyluric acid formation at 300 mg/kg, po administered for 14 days followed by 7 day washout cycle measured on day 21; type: ADME, organism-based; conditions: in vivo
[2] = tested on: Brain; test: Drug metabolism in Sprague-Dawley rat brain assessed as salicyluric acid formation at 300 mg/kg, po administered for 14 days followed by 7 day washout cycle measured on day 21; type: ADME, organism-based; conditions: in vivo
[3] = tested on: Rattus norvegicus; test: AUClast in Sprague-Dawley rat assessed as salicyluric acid at 300 mg/kg, po measured up to 24 hrs post dose; type: ADME, organism-based; set-up: time < 24 hr, dose 300 mg/kg, route oral; conditions: in vivo
Method in brief: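 Single oral dose of 300 mg/kg to Sprague Dawley rats. Plasma collected at 0, 0.5, 1, 2, 4, 8 and 24 hr. Analytes were the parent, the salicylate-linker and linker-DHA metabolites, salicylic acid and salicyluric acid; Cmax and AUClast derived.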

[4] = Drug uptake in Sprague-Dawley rat muscle at 300 mg/kg, po administered for 7 days measured 4 hrs post dose on day 7; type: ADME, organism-based, Muscle tissue; conditions: read-out: Drug uptake
Method in brief: (§1)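 Male Sprague Dawley rats, groups of 4, dosed orally at 300 mg/kg once daily for 14 days. Animals killed on days 1, 3, 7 and 14, with plasma, brain, epididymal fat, liver and muscle taken 4 hr after dosing. Parent, salicylic acid and salicyluric acid were measured.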

[5] = tested on: Plasma; test: Drug metabolism in Sprague-Dawley rat plasma assessed as salicylic acid formation at 300 mg/kg, po administered for 7 days measured 4 hrs post dose on day 7; type: ADME, organism-based; conditions: in vivo; method in brief: as §1
[6] = tested on: Muscle tissue; test: Drug metabolism in Sprague-Dawley rat muscle assessed as salicylic acid formation at 300 mg/kg, po administered for 7 days measured 4 hrs post dose on day 7; type: ADME, organism-based; conditions: in vivo; method in brief: as §1
[7] = Drug metabolism in Sprague-Dawley rat epididymal fat assessed as salicylic acid formation at 300 mg/kg, po administered for 7 days measured 4 hrs post dose on day 7; type: ADME, organism-based, Epididymal fat pad; conditions: in vivo; method in brief: as §1
[8] = tested on: Muscle tissue; test: Drug uptake in Sprague-Dawley rat muscle at 300 mg/kg, po administered for 14 days followed by 7 day washout cycle measured on day 21; type: ADME, organism-based; conditions: in vivo
[9] = tested on: Plasma; test: Drug metabolism in Sprague-Dawley rat plasma assessed as salicylic acid formation at 300 mg/kg, po administered for 14 days followed by 7 day washout cycle measured on day 21; type: ADME, organism-based; conditions: in vivo
[10] = Plasma concentration in Sprague-Dawley rat at 300 mg/kg, qd administered through oral gavage for 7 days measured 2 hrs post last dose by LC/MS/MS analysis; type: ADME, organism-based
[11] = Drug uptake in Sprague-Dawley rat intestine at 300 mg/kg, qd administered through oral gavage for 7 days measured 2 hrs post last dose by LC/MS/MS analysis; type: ADME, organism-based; conditions: read-out: Drug uptake
[12] = tested on: Liver; test: Drug metabolism in Sprague-Dawley rat liver assessed as niacin formation at 300 mg/kg, qd administered through oral gavage for 7 days measured 2 hrs post last dose by LC/MS/MS analysis; type: ADME, organism-based; conditions: in vivo, BLD = below limit of detection
[13] = tested on: Rattus norvegicus; test: Cmax in jugular vein cannulated Sprague-Dawley rat assessed as N-(2-aminoethyl)nicotinamide at 30 mg/kg, po measured up to 140 mins; type: ADME, organism-based; set-up: dose 30 mg/kg, route oral; conditions: in vivo
Method in brief: (§2)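 Sprague Dawley rats surgically fitted with indwelling jugular vein and portal vein cannulas; oral dosing, then serial blood draws from both portal and jugular veins at 10, 20, 40 min and 1, 2, 4, 6 hr post dose; plasma analysed for parent and metabolites by LC/MS/MS.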

[14] = tested on: Rattus norvegicus; test: Cmax in portal vein cannulated Sprague-Dawley rat assessed nicotinuric acid at 30 mg/kg, po measured up to 140 mins; type: ADME, organism-based; set-up: dose 30 mg/kg, route oral; conditions: in vivo; method in brief: as §2
[15] = tested on: Rattus norvegicus; test: Cmax in jugular vein cannulated Sprague-Dawley rat assessed nicotinuric acid at 30 mg/kg, po measured up to 140 mins; type: ADME, organism-based; set-up: dose 30 mg/kg, route oral; conditions: in vivo; method in brief: as §2
[16] = target: T1, Sterol regulatory element-binding protein 2 (Homo sapiens) (UniProt Q12772); test: Inhibition of SREBP2 in human HepG2 cells assessed as downregulation of PCSK9 mRNA expression by RT-PCR analysis; type: cell-based
T1 sequence (whole entry): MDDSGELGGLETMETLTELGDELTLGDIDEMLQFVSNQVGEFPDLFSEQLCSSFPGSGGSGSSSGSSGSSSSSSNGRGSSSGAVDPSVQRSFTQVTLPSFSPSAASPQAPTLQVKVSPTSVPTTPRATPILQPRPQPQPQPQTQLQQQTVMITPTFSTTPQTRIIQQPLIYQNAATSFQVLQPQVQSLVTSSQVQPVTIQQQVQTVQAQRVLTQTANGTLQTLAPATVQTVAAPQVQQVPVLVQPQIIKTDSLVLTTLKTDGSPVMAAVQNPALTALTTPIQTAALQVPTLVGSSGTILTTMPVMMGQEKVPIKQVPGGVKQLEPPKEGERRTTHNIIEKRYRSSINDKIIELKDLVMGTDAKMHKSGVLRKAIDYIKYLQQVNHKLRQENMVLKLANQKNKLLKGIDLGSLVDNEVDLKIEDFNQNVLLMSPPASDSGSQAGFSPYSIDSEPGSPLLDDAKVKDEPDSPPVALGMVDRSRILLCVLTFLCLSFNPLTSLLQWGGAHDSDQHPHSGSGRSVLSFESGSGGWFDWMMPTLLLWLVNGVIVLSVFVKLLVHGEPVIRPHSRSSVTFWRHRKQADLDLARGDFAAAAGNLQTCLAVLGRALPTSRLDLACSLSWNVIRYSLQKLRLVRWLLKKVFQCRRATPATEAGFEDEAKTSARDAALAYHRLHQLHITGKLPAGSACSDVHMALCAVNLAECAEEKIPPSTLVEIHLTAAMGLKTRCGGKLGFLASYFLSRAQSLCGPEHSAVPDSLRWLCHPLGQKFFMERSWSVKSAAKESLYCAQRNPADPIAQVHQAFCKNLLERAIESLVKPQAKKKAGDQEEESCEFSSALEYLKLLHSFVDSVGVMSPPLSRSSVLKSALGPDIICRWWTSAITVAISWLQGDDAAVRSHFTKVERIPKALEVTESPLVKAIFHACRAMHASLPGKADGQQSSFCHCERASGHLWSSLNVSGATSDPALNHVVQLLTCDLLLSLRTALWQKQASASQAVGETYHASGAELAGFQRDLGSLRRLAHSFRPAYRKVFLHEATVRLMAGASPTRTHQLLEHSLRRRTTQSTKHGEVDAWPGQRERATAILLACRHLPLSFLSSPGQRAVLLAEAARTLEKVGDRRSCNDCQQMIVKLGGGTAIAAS

[17] = tested on: HepG2; test: Inhibition of ApoB secretion in human HepG2 cells after 16 hrs by ELISA; type: functional, cell-based
[18] = tested on: Mus musculus; test: Inhibition of PCSK9 levels in po dosed ApoE*3-Leiden mouse plasma administered for 16 weeks; type: functional, organism-based
Method in brief: (§3)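 Transgenic ApoE*3-Leiden mice on high-cholesterol Western-type diet dosed over 16 weeks; plasma PCSK9, total cholesterol, triglycerides and lipoprotein profile (VLDL, LDL) assessed at study end.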

[19] = tested on: Mus musculus; test: Inhibition of triglyceride levels in po dosed ApoE*3-Leiden mouse plasma administered for 16 weeks; type: functional, organism-based; method in brief: as §3
[20] = tested on: Plasma; test: Metabolic stability in beagle dog plasma at 5 uM up to 2 hrs by LC-MS-MS analysis; type: ADME, cell-free, Canis lupus familiaris
Method in brief: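 Plasma from each species diluted to 50% with 0.05 M PBS pH 7.4 and prewarmed to 37 °C; compound added at 5 µM final (from DMSO stock diluted in MeOH); triplicate incubations at 37 °C, sampled at 0, 30, 60, 120 min, quenched with acetonitrile containing internal standard, centrifuged, analysed by LC/MS/MS.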

Drug metabolism [1]: metabolite_notdetected
Drug metabolism [2]: metabolite_notdetected
AUClast [3]: 2937 ng·h/mL
concentration at 4 h [4]: 425 ng/g
Drug metabolism [5]: 154.2 ng/mL
Drug metabolism [6]: 265.73 ng/g
Drug metabolism [7]: 65.03 ng/g
Drug uptake [8]: Not Active
Drug metabolism [9]: metabolite_notdetected
Compound: CC/C=C\C/C=C\C/C=C\C/C=C\C/C=C\C/C=C\CCC(=O)NCCNC(=O)c1ccccc1O [EDASALONEXENT]

Compound: CC/C=C\C/C=C\C/C=C\C/C=C\C/C=C\CCCC(=O)NCCNC(=O)c1cccnc1
concentration at 2 h [10]: 13 ng/mL
concentration at 2 h [11]: 6750 ng/g
Drug metabolism [12]: BLD
Cmax [13]: 336 ng/mL
Cmax [14]: 125 ng/mL
Cmax [15]: 135 ng/mL
inhibition [16]: Dose-dependent effect
inhibition [17]: Dose-dependent effect
IC50 ([17]; HepG2, 16 h): 27 µM
inhibition [18]: Active
inhibition [19]: Active
Stability [20]: Stable
